High-throughput results (PubChem)
Shown are actives, neighbours in structure and some others; about 5.7% of the full set was active somewhere.
Calb FLC – C. albicans growth inhibition with fluconazole, primary screen, CaCi-2 strain, Alamar Blue fluorescence; C. albicans CaCi-2 (fluconazole-resistant clinical isolate) + fluconazole, 48 h; growth inhibition, % (test concentration not listed); hit rate 0.57% among 300,000; AID 1979, 2009;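 active = growth inhibition above about 58% in most replicates, limit read from the data, passing the limit was not always enough; inconclusive = exactly half the replicates above a set limit; inactive = most replicates below a set limit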;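 also: all wells also contain fluconazole at 8 µg/ml as a sub-toxic cotreatment; 0% = median of DMSO wells and 100% = median of geldanamycin control wells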
CSC inhib – cancer stem cell viability inhibitors, primary screen, luminescence; cancer stem cell-like cells viability; inhibition, % at 7.5 µM; hit rate 1.1% among 300,000; AID 2717, 2010; in the data active = inhibition above about 75%; inconclusive = no clear call, values can overlap the other calls; tested in HMLE shEcad cells
SKKanGAS inh – S. pyogenes SKKanGAS growth inhibitors in kanamycin, primary screen, streptokinase expression inhibitor project, SKKanGAS strain, BacTiter-Glo luminescence; 6 h; inhibition, % at 7.5 µM; hit rate 1.3% among 300,000;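 active = mean replicate score, as percent of positive control median, at least 50; inconclusive = mean below 50 but one replicate at or above 50; inactive = mean and every replicate below 50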;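 also: strain carries kanamycin resistance gene driven by streptokinase promoter and grows in 40 µg/ml kanamycin; loss of luminescence reflects streptokinase promoter inhibition or plain growth inhibition; 0% = median of DMSO wells and 100% = positive control at its reference dose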
Beta cell apopt – inhibitors of cytokine-induced beta cell apoptosis, primary screen, luminescence | protection from apoptosis, % (no concentration beside the values) | hit rate 0.8% among 300,000 | INS-1E cytokine-induced death, ATP luminescence, 48 h; percent of positive-control rescue, neutral wells zero;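 active = Every replicate reaches about 75%, or at least half do and their mean reaches it too, limit read from the data; inconclusive = At least half of replicates reach the limit but their mean does not; inactive = Under half of replicates reach the limit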;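 also: 0% = cytokine-treated negative control wells and 100% = positive control rescue; higher means more ATP so stronger rescue from cytokine killing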
T cruzi repl – inhibitors of intracellular T. cruzi growth, primary screen, luminescence, NIH3T3 host cells | T. cruzi beta-gal in NIH3T3, 90 h | inhibition, % (concentration not given with the values) | hit rate 1.4% among 300,000;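 active = mean inhibition across valid replicates above about 55%, limit read from the data; inconclusive = mean below that limit but half or more replicates reach it; inactive = mean below it, under half of replicates reach it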;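 also: signal also drops with host cell toxicity which is not excluded here; 0% = plate median of DMSO wells and 100% = zero luminescence signal; higher percent means less beta-gal luminescence so fewer parasites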
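compound dosing = single 50 nL compound addition per well in DMSO | material = NIH/3T3 host cells with β-galactosidase reporter T. cruzi | input = 5,000 host fibroblasts per well | timing = ≥90 h infection period, 3 h prior cell attachment | read-out basis = percent inhibition of parasite-derived β-gal signal | detection = GalScreen β-gal luminescence, detergent lysis, 60 min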
Mdm2-MdmX inh – inhibitors of human Mdm2-MdmX association, primary screen, cell-based, luminescence, split luciferase, SaOS-2, uHTS | hit rate 3% among 330,000 | Protein Mdm4 (Homo sapiens) + E3 ubiquitin-protein ligase Mdm2 (Homo sapiens), … | inhibition, % at 8 µM | AID 485346, 2010 | SaOS-2 split-luciferase Mdm2/MdmX complementation;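 active = inhibition of at least 50% at 8 µM in the primary screen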
Target sequence (O15151 whole entry, looked up): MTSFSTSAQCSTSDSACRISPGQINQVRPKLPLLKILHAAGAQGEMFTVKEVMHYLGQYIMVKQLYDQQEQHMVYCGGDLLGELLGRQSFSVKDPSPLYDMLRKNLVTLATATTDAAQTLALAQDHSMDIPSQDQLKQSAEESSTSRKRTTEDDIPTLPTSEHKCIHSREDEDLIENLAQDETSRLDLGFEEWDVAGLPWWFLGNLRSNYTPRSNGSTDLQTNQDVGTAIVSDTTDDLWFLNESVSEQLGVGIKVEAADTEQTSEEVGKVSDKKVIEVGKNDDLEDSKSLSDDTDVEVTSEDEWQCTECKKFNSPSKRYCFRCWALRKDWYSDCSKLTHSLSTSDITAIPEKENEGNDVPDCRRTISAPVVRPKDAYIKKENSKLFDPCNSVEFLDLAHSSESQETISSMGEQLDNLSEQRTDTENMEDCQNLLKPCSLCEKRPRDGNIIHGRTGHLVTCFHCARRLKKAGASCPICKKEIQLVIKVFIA
Target sequence (Q00987 whole entry, looked up): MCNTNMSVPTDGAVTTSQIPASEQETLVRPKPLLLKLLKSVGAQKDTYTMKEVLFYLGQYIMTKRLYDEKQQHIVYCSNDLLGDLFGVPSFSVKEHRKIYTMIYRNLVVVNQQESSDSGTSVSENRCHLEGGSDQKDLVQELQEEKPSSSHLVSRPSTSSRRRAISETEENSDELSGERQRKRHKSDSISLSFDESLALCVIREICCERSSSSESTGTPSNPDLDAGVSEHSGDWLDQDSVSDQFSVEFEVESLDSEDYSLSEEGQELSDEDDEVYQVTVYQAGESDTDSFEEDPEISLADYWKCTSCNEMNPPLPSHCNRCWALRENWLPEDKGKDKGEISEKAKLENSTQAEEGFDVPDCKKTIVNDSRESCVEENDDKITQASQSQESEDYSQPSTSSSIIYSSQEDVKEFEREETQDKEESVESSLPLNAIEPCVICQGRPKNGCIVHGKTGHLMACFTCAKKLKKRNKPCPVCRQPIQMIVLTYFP
Mdm2 MdmX conf – Mdm2-MdmX complex disruptors, retested hits, confirmation, luminescence, single concentration | shares compounds with Mdm2-MdmX inh | Mdm2-MdmX binding, luminescent assay | inhibition, % at 8 µM | hit rate 55% among 10,000; in the data active = inhibition above about 40%
Full FLuc ctr – full-length luciferase signal inhibition, confirmation, counter-screen for Mdm2/MdmX interaction inhibitor project, cell-based, single concentration, SaOS-2; shares compounds with Mdm2-MdmX inh; SaOS-2 full-length luciferase counterscreen, luminescence; inhibition, % at 8 µM; hit rate 77% among 6,200;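 active = mean inhibition at 8 µM reaching about 37%, which flags the compound as non-specific, limit read from the data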;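 also: p53-null SaOS-2 cells with luciferase driven by a doxycycline-inducible promoter; compound on cells about two nights before reading with doxycycline added after day one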
An asterisk follows results filed as active; ? = inconclusive; / = not tested or not shown.

SMILES | Calb FLC | CSC inhib | SKKanGAS inh | Beta cell apopt | T cruzi repl | Mdm2-MdmX inh | Mdm2 MdmX conf | Full FLuc ctr
CCOc1ccccc1NC(=O)CSc1nnnn1C1CCCC1 | 6 | -8 | 2 | 3 | 15 | 18 | / | /
CCc1ccc(S(=O)(=O)Nc2cccc(-c3ccc4nnc(C)n4n3)c2)s1 | -10 | 12 | 20 | 11 | 12 | 55* | 53* | 85*
COc1ccc(N2CC(C(=O)N[C@@H](CC(C)C)C(=O)NC3CCCCC3)CC2=O)cc1 (stereo partly drawn) | ? | -3 | 1 | -3 | -27 | 21 | / | /
CN(C(=O)c1ccccc1)c1ccccc1C(=O)NCCc1ccccc1 | -1 | -11 | -5 | / | -4 | 15 | / | /
N/C(=N\c1nc2ccccc2o1)NC(=O)c1cccc(Cl)c1 | 3 | 20 | 1 | 10 | 5 | 51* | 17 | /
COc1cc(OC)cc(C(=O)OC(C)C(=O)NC2CCCc3ccccc32)c1 (stereo not drawn) | / | / | / | / | / | 9 | / | /
O=C(Nc1ccc(Cl)cc1)N1CCCN(Cc2ccc(F)cc2)C1 | ? | 11 | 9 | 2 | 49 | 53* | 29 | /
Cc1cc(C(=O)Nc2cnc3ccccc3c2)ccc1[N+](=O)[O-] | -3 | -1 | -10 | -5 | 7 | -65 | / | /
NC(=O)c1ccccc1NC(=O)COc1ccc2c(c1)OCO2 | -3 | 9 | -3 | 3 | -1 | -86 | / | /
O=C(/C=C/c1cccc(Br)c1)NC1CCN(Cc2ccccc2)CC1 | -6 | 7 | 3 | -3 | 41 | 14 | / | /
CC(=O)Nc1ccc(NC(=O)C(C)OC(=O)CCc2c[nH]c3ccccc23)cc1 (stereo not drawn) | -8 | 4 | -4 | / | -2 | 7 | / | /
Cc1ccnc(NC(=O)CCCOc2cc(=O)n(C)c3ccccc23)c1 | 0 | 38 | -1 | 34 | -3 | 75* | 84* | 117*
Cc1noc(C)c1CSCC(=O)N(C)CC(=O)Nc1ccccc1Br | -12 | -11 | -3 | -2 | -10 | 22 | / | /
O=S(=O)(c1ccc(Cl)cc1)N1CCN(Cc2ccc(O)c3ncccc23)CC1 | 95* | 89* | 6 | 86* | 55* | 77* | 67* | 25
COc1ccc(-c2cc(C(=O)Nc3cc(Br)ccc3O)no2)cc1 | 4 | 2 | -13 | -12 | -10 | 83* | 32 | 101*
COc1ccc(Nc2nc(-c3cccc(OC)c3O)nc3ccccc23)cc1 | 14 | 43 | 38 | 17 | 36 | 37 | / | /
CC(C)(C)c1cc(C(c2cccnc2)N2CCN(CCO)CC2)cc(C(C)(C)C)c1O (stereo not drawn) | 7 | 196* | -43 | 9 | 61* | 100* | 76* | 58*
Cc1ccc(Cn2nc(C)c(C(=O)NCC(c3ccc(F)cc3)N3CCOCC3)c2Cl)cc1 (stereo not drawn) | / | -2 | / | -1 | / | 0 | / | /
COc1cc(Cl)c(C)cc1NC(=O)CCN1C(=O)NC(C)(C)C1=O | / | / | / | / | / | 11 | / | /
CCCCN(C)CCNC(=S)Nc1ccc2nc(N3CCN(CC)CC3)cc(C)c2c1 | -7 | 32 | 2 | 0 | ? | 74* | 36 | 51*
COC1=C(Nc2ccc(O)cc2)C(=O)c2ccccc2C1=O | 42 | 21 | 12 | 52 | -27 | -32 | / | /
CN(CC(=O)Nc1ccc(F)cc1)C(=O)Cn1cnc2ccc(Cl)cc2c1=O | / | / | / | -3 | / | 27 | / | /
Cc1c(NC(=O)c2cc(-c3cccs3)nc3ccccc23)c(=O)n(-c2ccccc2)n1C | -3 | 22 | 7 | 5 | -46 | 57* | 37 | /
COCCn1c(C)cc(C(=O)CSc2nnc(C)s2)c1C | -5 | -23 | 0 | -5 | -8 | 52* | 62* | 48*
